The structures appear in SMILES notation. Some results are limits rather than exact numbers.

Usually IC50 stands for the midpoint of a concentration-inhibition curve.

Sequence of C-C chemokine receptor type 2 (P41597 whole entry): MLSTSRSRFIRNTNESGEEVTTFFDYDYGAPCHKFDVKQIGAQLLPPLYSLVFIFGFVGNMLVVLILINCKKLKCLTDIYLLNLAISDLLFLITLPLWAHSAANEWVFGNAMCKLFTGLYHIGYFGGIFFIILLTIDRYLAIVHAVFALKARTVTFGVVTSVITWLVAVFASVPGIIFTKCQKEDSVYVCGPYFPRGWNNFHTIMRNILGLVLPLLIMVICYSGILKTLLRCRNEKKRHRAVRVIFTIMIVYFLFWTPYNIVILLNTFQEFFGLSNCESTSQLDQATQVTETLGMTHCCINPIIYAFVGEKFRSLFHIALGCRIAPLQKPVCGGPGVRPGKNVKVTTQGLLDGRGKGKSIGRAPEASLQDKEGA
Sequence of Voltage-gated inwardly rectifying potassium channel KCNH2 (Q12809 whole entry): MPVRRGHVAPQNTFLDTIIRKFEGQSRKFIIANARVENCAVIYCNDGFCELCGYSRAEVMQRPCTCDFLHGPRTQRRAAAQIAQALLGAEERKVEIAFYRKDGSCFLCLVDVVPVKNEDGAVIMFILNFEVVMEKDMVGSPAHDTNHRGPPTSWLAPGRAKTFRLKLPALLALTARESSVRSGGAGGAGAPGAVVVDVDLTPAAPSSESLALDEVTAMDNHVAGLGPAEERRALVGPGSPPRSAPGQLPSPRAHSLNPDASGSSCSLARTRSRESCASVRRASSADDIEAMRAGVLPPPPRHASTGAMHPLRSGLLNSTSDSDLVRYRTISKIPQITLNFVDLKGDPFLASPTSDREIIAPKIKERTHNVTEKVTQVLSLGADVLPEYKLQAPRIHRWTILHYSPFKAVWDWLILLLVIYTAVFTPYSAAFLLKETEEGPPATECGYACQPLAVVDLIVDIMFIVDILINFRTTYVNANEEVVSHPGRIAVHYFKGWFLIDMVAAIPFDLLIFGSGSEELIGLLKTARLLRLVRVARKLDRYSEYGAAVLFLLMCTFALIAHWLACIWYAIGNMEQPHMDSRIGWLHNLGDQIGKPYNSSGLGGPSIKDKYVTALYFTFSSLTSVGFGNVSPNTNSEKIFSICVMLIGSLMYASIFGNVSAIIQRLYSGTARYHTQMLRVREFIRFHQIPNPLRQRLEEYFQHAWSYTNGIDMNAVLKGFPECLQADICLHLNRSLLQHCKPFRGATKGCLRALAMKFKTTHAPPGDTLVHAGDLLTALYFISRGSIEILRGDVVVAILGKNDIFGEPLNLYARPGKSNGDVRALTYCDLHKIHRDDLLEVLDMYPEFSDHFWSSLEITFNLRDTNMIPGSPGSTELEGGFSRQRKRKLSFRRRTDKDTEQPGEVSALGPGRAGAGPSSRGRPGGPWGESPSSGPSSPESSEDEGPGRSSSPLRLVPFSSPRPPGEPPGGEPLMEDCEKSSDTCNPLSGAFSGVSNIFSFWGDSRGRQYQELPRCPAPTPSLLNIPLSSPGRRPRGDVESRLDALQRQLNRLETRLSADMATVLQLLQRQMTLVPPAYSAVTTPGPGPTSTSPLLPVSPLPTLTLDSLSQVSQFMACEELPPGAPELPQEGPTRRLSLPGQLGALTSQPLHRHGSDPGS

The first assay addresses Voltage-gated inwardly rectifying potassium channel KCNH2 (Homo sapiens, UniProt Q12809). Put plainly: Displacement of [3H]astemizole from human ERG expressed in HEK293 cells after 1 hr. (In general: Loss of bound radioactivity is the signal in a displacement assay; it reports binding, not function.)
Turning to `O=C(CNC(=O)c1cccc(C(F)(F)F)c1)NC1CN(C2CCC(c3c[nH]c4ccccc34)CC2)C1` (mixture of isomers), the IC50 was 2400 nM. On the same count and under the same terms, the same measure for `O=C(CNC(=O)c1ccc(C(F)(F)F)cc1)NC1CN([C@H]2CC[C@H](c3ccc4c(c3)OCO4)CC2)C1`: 1500 nM.

The target in another assay is C-C chemokine receptor type 2 (Homo sapiens, UniProt P41597). Put plainly: Displacement of [125I]-MCP1 from CCR2 in human THP1 cells after 2 hrs by microplate scintillation and luminescence counting. It counts as cell-based, THP-1. An outline of the steps:
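They were incubated with 0.5 nM ¹²⁵I-MCP-1 and varying test compound concentrations for 2 h at 30 °C. Cold MCP-1 defined nonspecific binding. Buffer-only blanks were subtracted and values compared with vehicle.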
With `COc1ccc([C@]2(O)CC[C@@H](N3CC(NC(=O)CNC(=O)c4cccc(C(F)(F)F)c4)C3)CC2)cc1`, the IC50 turned out to be 20 nM.

`N#C[C@]1(c2ccccc2)CC[C@H](N2CC(NC(=O)CNC(=O)c3cccc(C(F)(F)F)c3)C2)CC1` registered an IC50 above 25000 nM. Regarding `O=C(CNC(=O)c1cccc(C(F)(F)F)c1)NC1CN([C@H]2CC[C@H](c3ccc4c(c3)OCO4)CC2)C1`, the half-inhibitory concentration (IC50) stood at 1800 nM.

Compound `O=C(CNC(=O)c1cccc(C(F)(F)F)c1)NC1CN(C2CCN(c3ccc4c(c3)OCO4)CC2)C1` had a 50% inhibitory concentration (IC50) above 25000 nM. Same read-out and setting: the same measure for `O=C(CNC(=O)c1cccc(C(F)(F)F)c1)NC1CN(C2CCC(c3c[nH]c4ccccc34)CC2)C1` (mixture of isomers): below 1000 nM. Same read-out and setting: the value for `O=C(CNC(=O)c1cccc(C(F)(F)F)c1)NC1CN([C@H]2CC[C@H](c3ccc(C(=O)O)cc3)CC2)C1` was 70 nM; that for `O=C(CNC(=O)c1cccc(C(F)(F)F)c1)NC1CN([C@H]2CC[C@](O)(c3ccc4c(c3)OCC4)CC2)C1` was 25 nM; that for `COc1cnccc1[C@H]1CC[C@H](N2CC(NC(=O)CNC(=O)c3cccc(C(F)(F)F)c3)C2)CC1` was 32 nM.

In turn, `Nc1ccc([C@H]2CC[C@H](N3CC(NC(=O)CNC(=O)c4cccc(C(F)(F)F)c4)C3)CC2)nc1` had a concentration for half-maximal inhibition (IC50) of 85 nM.

On to `O=C(CNC(=O)c1cccc(C(F)(F)F)c1)NC1CN([C@H]2CC[C@](CO)(c3ccccc3)CC2)C1`, for which the IC50 was above 25000 nM. The same measure, in the same setting: the value for `O=C(CNC(=O)c1cccc(C(F)(F)F)c1)NC1CN([C@H]2CC[C@](O)(c3cccnc3)CC2)C1` was 190 nM; that for `COc1cc([C@H]2CC[C@H](N3CC(NC(=O)CNC(=O)c4cccc(C(F)(F)F)c4)C3)CC2)ccn1` was 25 nM. The same measure, in the same setting: the value for `O=C(CNC(=O)c1cccc(C(F)(F)F)c1)NC1CN(C2CC=C(c3ccc4c(c3)OCO4)CC2)C1` (stereo not drawn) was 1000 nM; that for `O=C(CNC(=O)c1cccc(C(F)(F)F)c1)NC1CN([C@H]2CC[C@](O)(c3ccc(F)cc3)CC2)C1` was 210 nM; that for `COc1ccc([C@H]2CC[C@H](N3CC(NC(=O)CNC(=O)c4cccc(C(F)(F)F)c4)C3)CC2)cn1` was 7 nM. Still for that read-out and setting: the value for `N[C@]1(c2ccccc2)CC[C@H](N2CC(NC(=O)CNC(=O)c3cccc(C(F)(F)F)c3)C2)CC1` was 240 nM; that for `O=C(CNC(=O)c1cccc(C(F)(F)F)c1)NC1CN([C@H]2CC[C@](O)(c3ccc4c(c3)OCO4)CC2)C1` was 22 nM; that for `O=C(CNC(=O)c1cccc(C(F)(F)F)c1)NC1CN([C@H]2CC[C@@H](c3ccc4c(c3)OCO4)CC2)C1` was 5 nM. Take `COc1ccc([C@H]2CC[C@H](N3CC(NC(=O)CNC(=O)c4cccc(C(F)(F)F)c4)C3)CC2)cc1`: the IC50 was 10 nM. Same read-out and setting: the same measure for `O=C(CNC(=O)c1cccc(C(F)(F)F)c1)NC1CN([C@H]2CC[C@H](c3ccc(O)cc3)CC2)C1`: 21 nM; for `O=C(CNC(=O)c1cccc(C(F)(F)F)c1)NC1CN([C@H]2CC[C@H](c3ccc(N4CCCC4)cc3)CC2)C1`: 61 nM; for `O=C(CNC(=O)c1ccc(C(F)(F)F)cc1)NC1CN([C@H]2CC[C@H](c3ccc4c(c3)OCO4)CC2)C1`: 1200 nM. On the same count and under the same terms, the value for `O=C(CNC(=O)c1cccc(C(F)(F)F)c1)NC1CN([C@H]2CC[C@H](c3cccnc3)CC2)C1` was 45 nM.

In the case of `O=C(CNC(=O)c1cccc(C(F)(F)F)c1)NC1CN([C@H]2CC[C@H](c3ccc(O)cn3)CC2)C1`, the 50% inhibitory concentration (IC50) was 13 nM.

In turn, `N#Cc1cccc([C@]2(O)CC[C@@H](N3CC(NC(=O)CNC(=O)c4cccc(C(F)(F)F)c4)C3)CC2)c1` gave a concentration for half-maximal inhibition (IC50) of 410 nM. Same read-out and setting: the same measure for `O=C(CNC(=O)c1cccc(C(F)(F)F)c1)NC1CN([C@H]2CC[C@H](c3ccncc3O)CC2)C1`: 52 nM.

With `O=C(CNC(=O)c1cccc(C(F)(F)F)c1)NC1CN([C@H]2CC[C@H](c3ccccc3)CC2)C1`, the IC50 is 35 nM. The IC50 values of the last two compounds are within 1.5-fold of each other. The same measure, in the same setting: the value for `O=C(CNC(=O)c1ccccc1)NC1CN([C@H]2CC[C@H](c3ccc4c(c3)OCO4)CC2)C1` was 390 nM; that for `O=C(CNC(=O)c1cccc(C(F)(F)F)c1)NC1CN([C@H]2CC[C@H](c3ccc4[nH]cnc4c3)CC2)C1` was 27 nM. Same read-out and setting: the same measure for `Cc1cccc(C)c1[C@]1(O)CC[C@@H](N2CC(NC(=O)CNC(=O)c3cccc(C(F)(F)F)c3)C2)CC1`: above 25000 nM; for `O=C(CNC(=O)c1cccc(C(F)(F)F)c1)NC1CN([C@H]2CC[C@](C(=O)O)(c3ccccc3)CC2)C1`: above 25000 nM.

The values are drawn from ChEMBL document CHEMBL1828623, “Overcoming hERG activity in the discovery of a series of 4-azetidinyl-1-aryl-cyclohexanes as CCR2 antagonists” (Bioorg Med Chem Lett, 2011).
